The target of test [1] is T1, Angiotensin-converting enzyme (Homo sapiens, UniProt P12821). The test is described as follows: Inhibition of recombinant human ACE N-domain expressed in CHO cells using Cbz-Phe-His-Leu as substrate preincubated for 15 mins followed by substrate addition and measured after 10 mins by fluorescence spectrophotometric analysis. The procedure, abridged: (§1)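 Fully glycosylated single-domain human ACE (C-domain D629, N-domain Δ36NJ) from CHO cells. Two-fold inhibitor dilution in 100 mM potassium phosphate pH 8.3, 300 mM NaCl, 10 μM ZnCl₂. Preincubation 15 min at 22 °C. 10 min at 37 °C, stopped with NaOH/o-phthalaldehyde, then HCl. Triplicates, n ≥ 2 independent experiments.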
T1 sequence (P12821 whole entry): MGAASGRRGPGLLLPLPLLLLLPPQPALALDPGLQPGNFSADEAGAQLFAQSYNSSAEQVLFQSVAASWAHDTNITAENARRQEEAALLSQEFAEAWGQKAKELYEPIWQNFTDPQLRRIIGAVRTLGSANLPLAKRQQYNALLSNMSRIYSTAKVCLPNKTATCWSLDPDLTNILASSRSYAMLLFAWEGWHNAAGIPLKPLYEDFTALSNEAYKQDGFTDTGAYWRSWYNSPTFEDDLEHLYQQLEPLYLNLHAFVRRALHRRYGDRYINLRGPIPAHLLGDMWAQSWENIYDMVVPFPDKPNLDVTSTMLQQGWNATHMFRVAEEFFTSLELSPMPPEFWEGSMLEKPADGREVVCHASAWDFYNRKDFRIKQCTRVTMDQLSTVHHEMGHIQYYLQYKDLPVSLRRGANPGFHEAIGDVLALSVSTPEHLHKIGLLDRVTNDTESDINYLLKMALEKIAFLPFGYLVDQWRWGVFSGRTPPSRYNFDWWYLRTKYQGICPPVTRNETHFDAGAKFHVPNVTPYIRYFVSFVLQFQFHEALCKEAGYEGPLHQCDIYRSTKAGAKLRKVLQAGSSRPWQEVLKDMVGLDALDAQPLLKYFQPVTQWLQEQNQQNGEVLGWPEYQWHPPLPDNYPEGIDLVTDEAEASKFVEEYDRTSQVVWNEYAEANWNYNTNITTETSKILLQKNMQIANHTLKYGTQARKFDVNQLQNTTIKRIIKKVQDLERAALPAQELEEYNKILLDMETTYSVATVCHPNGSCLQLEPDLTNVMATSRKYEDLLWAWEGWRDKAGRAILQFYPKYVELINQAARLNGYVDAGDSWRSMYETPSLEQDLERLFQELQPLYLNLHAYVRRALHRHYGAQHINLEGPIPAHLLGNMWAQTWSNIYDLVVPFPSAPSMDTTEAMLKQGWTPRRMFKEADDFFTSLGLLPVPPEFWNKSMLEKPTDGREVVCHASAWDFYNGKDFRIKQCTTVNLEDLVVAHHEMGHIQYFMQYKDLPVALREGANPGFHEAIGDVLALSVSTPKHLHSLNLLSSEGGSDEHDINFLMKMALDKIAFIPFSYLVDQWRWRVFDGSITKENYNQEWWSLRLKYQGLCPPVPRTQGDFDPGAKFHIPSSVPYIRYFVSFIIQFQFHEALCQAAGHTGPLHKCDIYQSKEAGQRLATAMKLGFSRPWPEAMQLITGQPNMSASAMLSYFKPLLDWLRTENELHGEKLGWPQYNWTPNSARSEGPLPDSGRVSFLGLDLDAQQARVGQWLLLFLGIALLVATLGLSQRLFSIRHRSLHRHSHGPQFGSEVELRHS

The species entered for another test is Homo sapiens. Kind of test: Selectivity ratio of Ki for human ACE N-domain expressed in CHO cells to Ki for human ACE C-domain expressed in CHO cells. The test is classed as cell-based. The procedure, abridged: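 Ki for each ACE domain from IC50 by Cheng-Prusoff for competitive inhibition, Ki = IC50/(1 + [S]/Km). […] Ratio taken as N-domain Ki over C-domain Ki.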

The target in another test is Neprilysin (Homo sapiens, UniProt P08473). Kind of test: Inhibition of hGH-8His-NEP expressed in CHO cells preincubated for 15 mins followed by […] peptide substrate addition by fluorescence spectrophotometric analysis. The class given is cell-based. The essentials: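 Secreted glycosylated human NEP ectodomain (hGH-8His fusion) from CHO cells, purified by cobalt affinity. Two-fold inhibitor serial dilution in 50 mM Tris pH 8.3, 0.05% Brij-35, 300 mM NaCl, 10 μM ZnCl₂. Enzyme and inhibitor preincubated 15 min at 22 °C. […] Continuous fluorescence at ex 320/em 405 nm. Triplicates, n ≥ 2 independent experiments.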
Chain of Neprilysin (P08473 whole entry, the tested form may be a part): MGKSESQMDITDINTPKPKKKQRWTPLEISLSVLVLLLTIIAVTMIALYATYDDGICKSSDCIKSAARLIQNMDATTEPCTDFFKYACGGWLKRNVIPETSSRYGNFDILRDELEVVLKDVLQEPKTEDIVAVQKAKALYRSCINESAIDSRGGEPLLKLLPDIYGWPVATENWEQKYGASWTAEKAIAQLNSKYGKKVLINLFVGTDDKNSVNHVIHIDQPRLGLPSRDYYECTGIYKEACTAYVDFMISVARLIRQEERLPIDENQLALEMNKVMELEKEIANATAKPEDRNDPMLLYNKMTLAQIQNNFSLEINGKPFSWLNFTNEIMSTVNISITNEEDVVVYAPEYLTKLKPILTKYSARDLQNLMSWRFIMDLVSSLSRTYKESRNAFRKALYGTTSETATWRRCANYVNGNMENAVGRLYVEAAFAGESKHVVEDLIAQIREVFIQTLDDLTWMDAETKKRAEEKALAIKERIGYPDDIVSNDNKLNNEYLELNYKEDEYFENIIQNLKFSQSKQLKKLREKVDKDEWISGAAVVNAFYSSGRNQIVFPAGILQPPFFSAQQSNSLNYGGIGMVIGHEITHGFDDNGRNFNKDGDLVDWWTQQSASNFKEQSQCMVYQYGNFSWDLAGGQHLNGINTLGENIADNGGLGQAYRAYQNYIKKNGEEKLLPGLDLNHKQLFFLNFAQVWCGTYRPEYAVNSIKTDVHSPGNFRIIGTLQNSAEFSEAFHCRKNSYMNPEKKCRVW

Test [2] addresses T1, Angiotensin-converting enzyme. Kind of test: Inhibition of recombinant human ACE C-domain expressed in CHO cells using Cbz-Phe-His-Leu as substrate preincubated for 15 mins followed by substrate addition and measured after 10 mins by fluorescence spectrophotometric analysis. The procedure, abridged: as §1

Where only a bound is given, the exact number is not on record here.

The Ki is the dissociation constant of the complex between target and ligand, obtained from inhibition or displacement. In the case of `CCCC[C@H](N[C@@H](CCc1ccccc1)C(=O)O)C(=O)N[C@@H](Cc1c[nH]c2ccccc12)C(=O)O`, the values for the Ki (in test [1]; at Neprilysin; in test [2]) were 3790 nM, 19000 nM and 100 nM, respectively. Besides, the Ratio Ki in the test filed under Homo sapiens came out at 37.
The matching figures for `CCCC[C@H](N[C@@H](CCc1ccccc1)C(=O)O)C(=O)N[C@@H](Cc1ccc(O)cc1)C(=O)O`: 120 nM, 600 nM, 35 nM and 3.5.
For `Cc1ccc([C@H]2CC[C@@H](C(=O)O)N2C(=O)CN[C@@H](CCc2ccccc2)C(=O)O)cc1` the same measures were 3400 nM, over 50000 nM, 440 nM and 8.
Turning to `NCCCC[C@H](N[C@@H](CCc1ccccc1)C(=O)O)C(=O)N[C@@H](Cc1c[nH]c2ccccc12)C(=O)O`, the values for the Ki (in test [1]; on Neprilysin; in test [2]) were 1700 nM, over 150000 nM and 9 nM, respectively. The Ratio Ki in the test listed under Homo sapiens was 189.

Values taken from ChEMBL document CHEMBL5038663, “Probing the Requirements for Dual Angiotensin-Converting Enzyme C-Domain Selective/Neprilysin Inhibition” (J Med Chem, 2022).
